Here are results for 5 molecules from ChEMBL document CHEMBL1157100, “The alkyl-connected 2-amino-6-vinylpurine (AVP) crosslinking agent for improved selectivity to the cytosine base in RNA” (Bioorg Med Chem, 2010).

Format in all cases: nucleic-acid assay
Assay [1] relates to Nucleic Acid. The experiment in a line: Binding affinity to r-(ACGUGAAUUGUUCAACAGUAUGGGCAU)-RNA assessed as melting temperature at 1.5 uM by UV-visible spectrophotometry. In outline:
(§1)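 Each strand at 1.5 µM: ODN plus complementary 27-mer RNA in 100 mM NaCl, 50 mM MES pH 5. Samples were heated at 85 °C for 10 min and cooled slowly. Melting curves were recorded at 260 nm while warming 20 to 80 °C at 1.0 °C/min to obtain Tm.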

Assay [2] deals with Nucleic Acid. The experiment in a line: Binding affinity to FAM-tagged r-(CAAGCGGAGAAAYUAAUUGCGGGUCGC)-RNA assessed as crosslinking at 10 uM by alkylation method. In a few lines: (§2)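 Reactive ODN at 10 µM with 1 µM FAM-labeled target DNA or RNA in 100 mM NaCl, 50 mM MES pH 5 plus RNase OUT, mixed at 0 °C and then incubated at 37 °C. Reactions were stopped at set times with formamide/EDTA/bromophenol blue buffer. Products were resolved on 15% denaturing polyacrylamide gel with 7 M urea, and FAM band intensities were quantified to give crosslinking yield.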

Assay [3] deals with Nucleic Acid. The assay is described as follows: Binding affinity to r-(CGCUGGGCGUUAAUCAAAGAGGCGAAC)-RNA assessed as melting temperature at 1.5 uM by UV-visible spectrophotometry. In a few lines:
as §1

The test system of assay [4] is Nucleic Acid. The experiment in a line: Binding affinity to FAM-tagged 27 mer RNA hairpin loop assessed as crosslinking at 10 uM by PAGE. In a few lines:
as §2

Molecules are shown by their SMILES. Activity calls are given as the source filed them. The calls are words filed in the database; no cut-off is given here.

On to `CSCCc1nc(N)nc2c1ncn2[C@H]1C[C@H](OP(=O)(O)OC[C@H]2O[C@@H](n3cc(C)c(=O)[nH]c3=O)C[C@@H]2OP(=O)(O)OC[C@H]2O[C@@H](n3cc(C)c(=O)[nH]c3=O)C[C@@H]2OP(=O)(O)OC[C@H]2O[C@@H](n3cnc4c(=O)[nH]c(N)nc43)[C@H](O)[C@@H]2OP(=O)(O)OC[C@H]2O[C@@H](n3cnc4c(N)ncnc43)[C@H](O)[C@@H]2OP(=O)(O)OC[C@H]2O[C@@H](n3cnc4c(=O)[nH]c(N)nc43)[C@H](O)[C@@H]2OP(=O)(O)OC[C@H]2O[C@@H](n3ccc(N)nc3=O)[C@H](O)[C@@H]2OP(=O)(O)OC[C@H]2O[C@@H](n3cnc4c(N)ncnc43)[C@H](O)[C@@H]2OP(=O)(O)OC[C@H]2O[C@@H](n3cnc4c(N)ncnc43)[C@H](O)[C@@H]2OP(=O)(O)OC[C@H]2O[C@@H](n3cc(C)c(=O)[nH]c3=O)C[C@@H]2OP(CCC#N)N(C(C)C)C(C)C)[C@@H](COP(=O)(O)O[C@H]2C[C@H](n3cc(C)c(=O)[nH]c3=O)O[C@@H]2COP(=O)(O)O[C@H]2[C@@H](O)[C@H](n3ccc(N)nc3=O)O[C@@H]2COP(=O)(O)O[C@H]2[C@@H](O)[C@H](n3cnc4c(N)ncnc43)O[C@@H]2COP(=O)(O)O[C@H]2C[C@H](n3cc(C)c(=O)[nH]c3=O)O[C@@H]2COP(=O)(O)O[C@H]2[C@@H](O)[C@H](n3cnc4c(N)ncnc43)O[C@@H]2COP(=O)(O)O[C@H]2[C@@H](O)[C@H](n3ccc(N)nc3=O)O[C@@H]2COP(=O)(O)O[C@H]2[C@@H](O)[C@H](n3ccc(N)nc3=O)O[C@@H]2COP(=O)(O)O[C@H]2[C@@H](O)[C@H](n3ccc(N)nc3=O)O[C@@H]2COP(=O)(O)O[C@H]2[C@@H](O)[C@H](n3cnc4c(=O)[nH]c(N)nc43)O[C@@H]2COP(=O)(O)O[C@H]2C[C@H](n3cc(C)c(=O)[nH]c3=O)O[C@@H]2COP(=O)(O)O[C@H]2[C@@H](O)[C@H](n3cnc4c(N)ncnc43)O[C@@H]2CO)O1` (stereo partly drawn), for which the Tm with Nucleic Acid [1] was 53.3 °C. In the assay on Nucleic Acid [2], the outcome was inactive.
For the molecule `CSCCc1nc(N)nc2c1ncn2CC[C@H]1C[C@H](OP(=O)(O)OC[C@H]2O[C@@H](n3cc(C)c(=O)[nH]c3=O)C[C@@H]2OP(=O)(O)OC[C@H]2O[C@@H](n3cc(C)c(=O)[nH]c3=O)C[C@@H]2OP(=O)(O)OC[C@H]2O[C@@H](n3cnc4c(=O)[nH]c(N)nc43)[C@H](O)[C@@H]2OP(=O)(O)OC[C@H]2O[C@@H](n3cnc4c(N)ncnc43)[C@H](O)[C@@H]2OP(=O)(O)OC[C@H]2O[C@@H](n3cnc4c(=O)[nH]c(N)nc43)[C@H](O)[C@@H]2OP(=O)(O)OC[C@H]2O[C@@H](n3ccc(N)nc3=O)[C@H](O)[C@@H]2OP(=O)(O)OC[C@H]2O[C@@H](n3cnc4c(N)ncnc43)[C@H](O)[C@@H]2OP(=O)(O)OC[C@H]2O[C@@H](n3cnc4c(N)ncnc43)[C@H](O)[C@@H]2OP(=O)(O)OC[C@H]2O[C@@H](n3cc(C)c(=O)[nH]c3=O)C[C@@H]2OP(CCC#N)N(C(C)C)C(C)C)[C@@H](COP(=O)(O)O[C@H]2C[C@H](n3cc(C)c(=O)[nH]c3=O)O[C@@H]2COP(=O)(O)O[C@H]2[C@@H](O)[C@H](n3ccc(N)nc3=O)O[C@@H]2COP(=O)(O)O[C@H]2[C@@H](O)[C@H](n3cnc4c(N)ncnc43)O[C@@H]2COP(=O)(O)O[C@H]2C[C@H](n3cc(C)c(=O)[nH]c3=O)O[C@@H]2COP(=O)(O)O[C@H]2[C@@H](O)[C@H](n3cnc4c(N)ncnc43)O[C@@H]2COP(=O)(O)O[C@H]2[C@@H](O)[C@H](n3ccc(N)nc3=O)O[C@@H]2COP(=O)(O)O[C@H]2[C@@H](O)[C@H](n3ccc(N)nc3=O)O[C@@H]2COP(=O)(O)O[C@H]2[C@@H](O)[C@H](n3ccc(N)nc3=O)O[C@@H]2COP(=O)(O)O[C@H]2[C@@H](O)[C@H](n3cnc4c(=O)[nH]c(N)nc43)O[C@@H]2COP(=O)(O)O[C@H]2C[C@H](n3cc(C)c(=O)[nH]c3=O)O[C@@H]2COP(=O)(O)O[C@H]2[C@@H](O)[C@H](n3cnc4c(N)ncnc43)O[C@@H]2CO)O1` (stereo partly drawn), the Tm with Nucleic Acid [1] amounted to 49.7 °C. Besides, the result with Nucleic Acid [2] was inactive.
Consider `Cc1cn([C@H]2C[C@H](OP(CCC#N)N(C(C)C)C(C)C)[C@@H](COP(=O)(O)O[C@H]3[C@@H](O)[C@H](n4cnc5c(N)ncnc54)O[C@@H]3COP(=O)(O)O[C@H]3[C@@H](O)[C@H](n4cnc5c(N)ncnc54)O[C@@H]3COP(=O)(O)O[C@H]3[C@@H](O)[C@H](n4ccc(N)nc4=O)O[C@@H]3COP(=O)(O)O[C@H]3[C@@H](O)[C@H](n4cnc5c(=O)[nH]c(N)nc54)O[C@@H]3COP(=O)(O)O[C@H]3[C@@H](O)[C@H](n4cnc5c(N)ncnc54)O[C@@H]3COP(=O)(O)O[C@H]3[C@@H](O)[C@H](n4cnc5c(=O)[nH]c(N)nc54)O[C@@H]3COP(=O)(O)O[C@H]3C[C@H](n4cc(C)c(=O)[nH]c4=O)O[C@@H]3COP(=O)(O)O[C@H]3C[C@H](n4cc(C)c(=O)[nH]c4=O)O[C@@H]3COP(=O)(O)O[C@H]3[C@@H](O)[C@H](n4cnc5c(=O)[nH]c(N)nc54)O[C@@H]3COP(=O)(O)O[C@H]3C[C@H](n4cc(C)c(=O)[nH]c4=O)O[C@@H]3COP(=O)(O)O[C@H]3[C@@H](O)[C@H](n4ccc(N)nc4=O)O[C@@H]3COP(=O)(O)O[C@H]3[C@@H](O)[C@H](n4cnc5c(N)ncnc54)O[C@@H]3COP(=O)(O)O[C@H]3C[C@H](n4cc(C)c(=O)[nH]c4=O)O[C@@H]3COP(=O)(O)O[C@H]3[C@@H](O)[C@H](n4cnc5c(N)ncnc54)O[C@@H]3COP(=O)(O)O[C@H]3[C@@H](O)[C@H](n4ccc(N)nc4=O)O[C@@H]3COP(=O)(O)O[C@H]3[C@@H](O)[C@H](n4ccc(N)nc4=O)O[C@@H]3COP(=O)(O)O[C@H]3[C@@H](O)[C@H](n4ccc(N)nc4=O)O[C@@H]3COP(=O)(O)O[C@H]3[C@@H](O)[C@H](n4cnc5c(=O)[nH]c(N)nc54)O[C@@H]3COP(=O)(O)O[C@H]3C[C@H](n4cc(C)c(=O)[nH]c4=O)O[C@@H]3COP(=O)(O)O[C@H]3[C@@H](O)[C@H](n4cnc5c(N)ncnc54)O[C@@H]3CO)O2)c(=O)[nH]c1=O` (stereo partly drawn), for which the Tm in the assay with Nucleic Acid [1] came to 64.1 °C.
For the molecule `CSCCc1nc(N)nc2c1ncn2CC[C@H]1C[C@H](OP(=O)(O)OC[C@H]2O[C@@H](n3cnc4c(N)ncnc43)[C@H](O)[C@@H]2OP(=O)(O)OC[C@H]2O[C@@H](n3cc(C)c(=O)[nH]c3=O)C[C@@H]2OP(=O)(O)OC[C@H]2O[C@@H](n3cc(C)c(=O)[nH]c3=O)C[C@@H]2OP(=O)(O)OC[C@H]2O[C@@H](n3cnc4c(N)ncnc43)[C@H](O)[C@@H]2OP(=O)(O)OC[C@H]2O[C@@H](n3cnc4c(N)ncnc43)[C@H](O)[C@@H]2OP(=O)(O)OC[C@H]2O[C@@H](n3ccc(N)nc3=O)[C@H](O)[C@@H]2OP(=O)(O)OC[C@H]2O[C@@H](n3cnc4c(=O)[nH]c(N)nc43)[C@H](O)[C@@H]2OP(=O)(O)OC[C@H]2O[C@@H](n3ccc(N)nc3=O)[C@H](O)[C@@H]2OP(=O)(O)OC[C@H]2O[C@@H](n3ccc(N)nc3=O)[C@H](O)[C@@H]2OP(=O)(O)O)[C@@H](COP(=O)(O)O[C@H]2C[C@H](n3cc(C)c(=O)[nH]c3=O)O[C@@H]2COP(=O)(O)O[C@H]2C[C@H](n3cc(C)c(=O)[nH]c3=O)O[C@@H]2COP(=O)(O)O[C@H]2C[C@H](n3cc(C)c(=O)[nH]c3=O)O[C@@H]2COP(=O)(O)O[C@H]2[C@@H](O)[C@H](n3ccc(N)nc3=O)O[C@@H]2COP(=O)(O)O[C@H]2C[C@H](n3cc(C)c(=O)[nH]c3=O)O[C@@H]2COP(=O)(O)O[C@H]2[C@@H](O)[C@H](n3ccc(N)nc3=O)O[C@@H]2COP(=O)(O)O[C@H]2[C@@H](O)[C@H](n3ccc(N)nc3=O)O[C@@H]2COP(=O)(O)O[C@H]2[C@@H](O)[C@H](n3cnc4c(=O)[nH]c(N)nc43)O[C@@H]2COP(=O)(O)O[C@H]2[C@@H](O)[C@H](n3ccc(N)nc3=O)O[C@@H]2COP(=O)(O)O[C@H]2C[C@H](n3cc(C)c(=O)[nH]c3=O)O[C@@H]2COP(=O)(O)O[C@H]2C[C@H](n3cc(C)c(=O)[nH]c3=O)O[C@@H]2CO)O1`, the result in the assay with Nucleic Acid [2] was Active. Besides, the Tm in the assay on Nucleic Acid [3] stood at 50.4 °C.
As for `CSCCc1nc(N)nc2c1ncn2[C@H]1C[C@H](OP(=O)(O)OC[C@H]2O[C@@H](n3cc(C)c(=O)[nH]c3=O)C[C@@H]2OP(=O)(O)OC[C@H]2O[C@@H](n3cnc4c(N)ncnc43)[C@H](O)[C@@H]2OP(=O)(O)OC[C@H]2O[C@@H](n3cc(C)c(=O)[nH]c3=O)C[C@@H]2OP(CCC#N)N(C(C)C)C(C)C)[C@@H](COP(=O)(O)O[C@H]2C[C@H](n3cc(C)c(=O)[nH]c3=O)O[C@@H]2COP(=O)(O)O[C@H]2C[C@H](n3cc(C)c(=O)[nH]c3=O)O[C@@H]2COP(=O)(O)O[C@H]2[C@@H](O)[C@H](n3cnc4c(N)ncnc43)O[C@@H]2COP(=O)(O)O[C@H]2[C@@H](O)[C@H](n3cnc4c(N)ncnc43)O[C@@H]2COP(=O)(O)O[C@H]2[C@@H](O)[C@H](n3cnc4c(N)ncnc43)O[C@@H]2COP(=O)(O)O[C@H]2[C@@H](O)[C@H](n3ccc(N)nc3=O)O[C@@H]2COP(=O)(O)O[C@H]2C[C@H](n3cc(C)c(=O)[nH]c3=O)O[C@@H]2COP(=O)(O)O[C@H]2[C@@H](O)[C@H](n3cnc4c(N)ncnc43)O[C@@H]2COP(=O)(O)O[C@H]2[C@@H](O)[C@H](n3cnc4c(=O)[nH]c(N)nc43)O[C@@H]2COP(=O)(O)O[C@H]2C[C@H](n3cc(C)c(=O)[nH]c3=O)O[C@@H]2COP(=O)(O)O[C@H]2[C@@H](O)[C@H](n3ccc(N)nc3=O)O[C@@H]2COP(=O)(O)O[C@H]2[C@@H](O)[C@H](n3cnc4c(N)ncnc43)O[C@@H]2COP(=O)(O)O[C@H]2C[C@H](n3cc(C)c(=O)[nH]c3=O)O[C@@H]2COP(=O)(O)O[C@H]2[C@@H](O)[C@H](n3cnc4c(N)ncnc43)O[C@@H]2COP(=O)(O)O[C@H]2C[C@H](n3cc(C)c(=O)[nH]c3=O)O[C@@H]2CO)O1` (stereo partly drawn), the outcome in the assay with Nucleic Acid [4] was inactive.
